Paper PMC4415995 (Advances in Therapy, 2015)

Columns and labels:
[1] = tested on: Japanese patients with T2DM; assay: Adverse events, 7-day once-daily dosing; type: in vivo, human; settings: for ALT increased / Blood urine present / Constipation / Dermatitis contact / Diarrhea / Headache / Pruritus / γ-GTP increased: N = 8
Summary of the method: (§1)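 Randomized, single-blind, placebo-controlled, parallel-group study in Japanese T2DM outpatients (HbA1c 6.9–10.5%, FPG ≥126 mg/dL, stable diet 4 weeks, age 20–74 y). Test compound 0.5, 1, 2.5 or 5 mg or placebo was given orally once daily for 7 days before breakfast. Safety set was all dosed patients. AEs were coded in MedDRA 12.1 and graded mild/moderate/severe, with drug relation judged by the investigator. Labs, vital signs, body weight and ECG were also recorded.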

[2] = tested on: Japanese patients with T2DM; assay: Clinical laboratory tests and vital signs, 7-day once-daily dosing; type: in vivo, human
Summary of the method: as §1

CCOc1ccc(Cc2cc([C@@H]3S[C@H](CO)[C@@H](O)[C@H](O)[C@H]3O)c(OC)cc2C)cc1 [Luseogliflozin, (1S)-1,5-anhydro-1-[5-(4-ethoxybenzyl)-2-methoxy-4-methylphenyl]-1-thio-D-glucitol]
ALT increased ([1]; 0.5 mg OD for 7 days): 0 number of subjects | Blood urine present ([1]; 0.5 mg OD for 7 days): 0 number of subjects | Constipation ([1]; 0.5 mg OD for 7 days): 1 number of subjects | Dermatitis contact ([1]; 0.5 mg OD for 7 days): 0 number of subjects | Diarrhea ([1]; 0.5 mg OD for 7 days): 1 number of subjects | Headache ([1]; 0.5 mg OD for 7 days): 1 number of subjects | Pruritus ([1]; 0.5 mg OD for 7 days): 1 number of subjects | γ-GTP increased ([1]; 0.5 mg OD for 7 days): 0 number of subjects | ALT increased ([1]; 1 mg OD for 7 days): 0 number of subjects | Blood urine present ([1]; 1 mg OD for 7 days): 0 number of subjects | Constipation ([1]; 1 mg OD for 7 days): 0 number of subjects | Dermatitis contact ([1]; 1 mg OD for 7 days): 1 number of subjects | Diarrhea ([1]; 1 mg OD for 7 days): 0 number of subjects | Headache ([1]; 1 mg OD for 7 days): 0 number of subjects | Pruritus ([1]; 1 mg OD for 7 days): 0 number of subjects | γ-GTP increased ([1]; 1 mg OD for 7 days): 0 number of subjects | ALT increased ([1]; 2.5 mg OD for 7 days): 1 number of subjects | Blood urine present ([1]; 2.5 mg OD for 7 days): 0 number of subjects | Constipation ([1]; 2.5 mg OD for 7 days): 0 number of subjects | Dermatitis contact ([1]; 2.5 mg OD for 7 days): 0 number of subjects | Diarrhea ([1]; 2.5 mg OD for 7 days): 0 number of subjects | Headache ([1]; 2.5 mg OD for 7 days): 0 number of subjects | Pruritus ([1]; 2.5 mg OD for 7 days): 0 number of subjects | γ-GTP increased ([1]; 2.5 mg OD for 7 days): 1 number of subjects | ALT increased ([1]; 5 mg OD for 7 days): 0 number of subjects | Blood urine present ([1]; 5 mg OD for 7 days): 1 number of subjects | Constipation ([1]; 5 mg OD for 7 days): 0 number of subjects | Dermatitis contact ([1]; 5 mg OD for 7 days): 0 number of subjects | Diarrhea ([1]; 5 mg OD for 7 days): 0 number of subjects | Headache ([1]; 5 mg OD for 7 days): 1 number of subjects | Pruritus ([1]; 5 mg OD for 7 days): 0 number of subjects | γ-GTP increased ([1]; 5 mg OD for 7 days): 0 number of subjects | episodes of hypoglycemia ([1]; 0.5-5 mg OD for 7 days): no episodes | serious AEs or AEs leading to discontinuation ([1]; 0.5-5 mg OD for 7 days): no serious AEs | severity of adverse events ([1]; 0.5-5 mg OD for 7 days): mild | urinary tract/genital infection ([1]; 0.5-5 mg OD for 7 days): no episodes | Cystatin C, change from baseline ([2]; 0.5 mg OD, Day 1): -0.040 ± 0.018 mg/L | DBP, change from baseline ([2]; 0.5 mg OD, Day 1): 3.0 ± 5.2 mmHg | Hematocrit, change from baseline ([2]; 0.5 mg OD, Day 1): −1.14 ± 0.73% | SBP, change from baseline ([2]; 0.5 mg OD, Day 1): −1.7 ± 6.0 mmHg | Serum calcium, change from baseline ([2]; 0.5 mg OD, Day 1): -0.19 ± 0.12 mg/dL | Serum phosphorus, change from baseline ([2]; 0.5 mg OD, Day 1): 0.30 ± 0.40 mg/dL | Urinary NAG, change from baseline ([2]; 0.5 mg OD, Day 1): −0.31 ± 0.67 U/L | Urinary calcium, change from baseline ([2]; 0.5 mg OD, Day 1): 0.01 ± 0.04 g/day | Urinary phosphorus, change from baseline ([2]; 0.5 mg OD, Day 1): -0.13 ± 0.10 g/day | Urinary type IV collagen, change from baseline ([2]; 0.5 mg OD, Day 1): −0.40 ± 1.08 μg/g creatinine | Urinary uric acid, change from baseline ([2]; 0.5 mg OD, Day 1): 0.04 ± 0.05 g/day | Urinary β2-microglobulin, change from baseline ([2]; 0.5 mg OD, Day 1): -12.4 ± 25.2 µg/L | Cystatin C, change from baseline ([2]; 0.5 mg OD, Day 7): -0.067 ± 0.029 mg/L | DBP, change from baseline ([2]; 0.5 mg OD, Day 7): 3.1 ± 3.8 mmHg | Hematocrit, change from baseline ([2]; 0.5 mg OD, Day 7): −2.20 ± 0.95% | SBP, change from baseline ([2]; 0.5 mg OD, Day 7): −5.9 ± 3.8 mmHg | Serum calcium, change from baseline ([2]; 0.5 mg OD, Day 7): -0.24 ± 0.05 mg/dL | Serum phosphorus, change from baseline ([2]; 0.5 mg OD, Day 7): 0.16 ± 0.40 mg/dL | Urinary NAG, change from baseline ([2]; 0.5 mg OD, Day 7): −0.06 ± 0.80 U/L | Urinary calcium, change from baseline ([2]; 0.5 mg OD, Day 7): 0.01 ± 0.04 g/day | Urinary phosphorus, change from baseline ([2]; 0.5 mg OD, Day 7): -0.04 ± 0.13 g/day | Urinary type IV collagen, change from baseline ([2]; 0.5 mg OD, Day 7): −0.21 ± 1.25 μg/g creatinine | Urinary uric acid, change from baseline ([2]; 0.5 mg OD, Day 7): -0.01 ± 0.07 g/day | Urinary β2-microglobulin, change from baseline ([2]; 0.5 mg OD, Day 7): -7.4 ± 27.1 µg/L | Cystatin C, change from baseline ([2]; 1 mg OD, Day 1): 0.005 ± 0.077 mg/L | DBP, change from baseline ([2]; 1 mg OD, Day 1): 0.4 ± 4.9 mmHg | Hematocrit, change from baseline ([2]; 1 mg OD, Day 1): −1.26 ± 0.86% | SBP, change from baseline ([2]; 1 mg OD, Day 1): 3.5 ± 9.6 mmHg | Serum calcium, change from baseline ([2]; 1 mg OD, Day 1): -0.19 ± 0.16 mg/dL | Serum phosphorus, change from baseline ([2]; 1 mg OD, Day 1): 0.57 ± 0.32 mg/dL | Urinary NAG, change from baseline ([2]; 1 mg OD, Day 1): −0.33 ± 0.99 U/L | Urinary calcium, change from baseline ([2]; 1 mg OD, Day 1): 0.00 ± 0.00 g/day | Urinary phosphorus, change from baseline ([2]; 1 mg OD, Day 1): -0.13 ± 0.10 g/day | Urinary type IV collagen, change from baseline ([2]; 1 mg OD, Day 1): −0.44 ± 0.61 μg/g creatinine | Urinary uric acid, change from baseline ([2]; 1 mg OD, Day 1): 0.08 ± 0.07 g/day | Urinary β2-microglobulin, change from baseline ([2]; 1 mg OD, Day 1): -8.5 ± 31.3 µg/L | Cystatin C, change from baseline ([2]; 1 mg OD, Day 7): -0.061 ± 0.043 mg/L | DBP, change from baseline ([2]; 1 mg OD, Day 7): −0.8 ± 6.6 mmHg | Hematocrit, change from baseline ([2]; 1 mg OD, Day 7): −2.68 ± 0.89% | SBP, change from baseline ([2]; 1 mg OD, Day 7): −2.4 ± 12.8 mmHg | Serum calcium, change from baseline ([2]; 1 mg OD, Day 7): -0.41 ± 0.14 mg/dL | Serum phosphorus, change from baseline ([2]; 1 mg OD, Day 7): 0.20 ± 0.21 mg/dL | Urinary NAG, change from baseline ([2]; 1 mg OD, Day 7): 0.73 ± 0.80 U/L | Urinary calcium, change from baseline ([2]; 1 mg OD, Day 7): 0.00 ± 0.00 g/day | Urinary phosphorus, change from baseline ([2]; 1 mg OD, Day 7): 0.00 ± 0.13 g/day | Urinary type IV collagen, change from baseline ([2]; 1 mg OD, Day 7): 0.66 ± 1.22 μg/g creatinine | Urinary uric acid, change from baseline ([2]; 1 mg OD, Day 7): -0.03 ± 0.20 g/day | Urinary β2-microglobulin, change from baseline ([2]; 1 mg OD, Day 7): 17.3 ± 54.9 µg/L | Cystatin C, change from baseline ([2]; 2.5 mg OD, Day 1): 0.016 ± 0.060 mg/L | DBP, change from baseline ([2]; 2.5 mg OD, Day 1): −4.3 ± 5.6 mmHg | Hematocrit, change from baseline ([2]; 2.5 mg OD, Day 1): −0.58 ± 1.48% | SBP, change from baseline ([2]; 2.5 mg OD, Day 1): −5.6 ± 9.5 mmHg | Serum calcium, change from baseline ([2]; 2.5 mg OD, Day 1): -0.15 ± 0.23 mg/dL | Serum phosphorus, change from baseline ([2]; 2.5 mg OD, Day 1): 0.68 ± 0.23 mg/dL | Urinary NAG, change from baseline ([2]; 2.5 mg OD, Day 1): −0.68 ± 1.33 U/L | Urinary calcium, change from baseline ([2]; 2.5 mg OD, Day 1): -0.01 ± 0.04 g/day | Urinary phosphorus, change from baseline ([2]; 2.5 mg OD, Day 1): -0.24 ± 0.07 g/day | Urinary type IV collagen, change from baseline ([2]; 2.5 mg OD, Day 1): −0.05 ± 1.13 μg/g creatinine | Urinary uric acid, change from baseline ([2]; 2.5 mg OD, Day 1): -0.01 ± 0.04 g/day | Urinary β2-microglobulin, change from baseline ([2]; 2.5 mg OD, Day 1): -11.0 ± 44.9 µg/L | Cystatin C, change from baseline ([2]; 2.5 mg OD, Day 7): -0.064 ± 0.054 mg/L | DBP, change from baseline ([2]; 2.5 mg OD, Day 7): −6.1 ± 5.6 mmHg | Hematocrit, change from baseline ([2]; 2.5 mg OD, Day 7): −2.89 ± 1.81% | SBP, change from baseline ([2]; 2.5 mg OD, Day 7): −8.8 ± 10.9 mmHg | Serum calcium, change from baseline ([2]; 2.5 mg OD, Day 7): -0.40 ± 0.27 mg/dL | Serum phosphorus, change from baseline ([2]; 2.5 mg OD, Day 7): 0.38 ± 0.29 mg/dL | Urinary NAG, change from baseline ([2]; 2.5 mg OD, Day 7): −0.08 ± 1.26 U/L | Urinary calcium, change from baseline ([2]; 2.5 mg OD, Day 7): 0.00 ± 0.05 g/day | Urinary phosphorus, change from baseline ([2]; 2.5 mg OD, Day 7): -0.03 ± 0.17 g/day | Urinary type IV collagen, change from baseline ([2]; 2.5 mg OD, Day 7): 0.21 ± 1.85 μg/g creatinine | Urinary uric acid, change from baseline ([2]; 2.5 mg OD, Day 7): -0.06 ± 0.07 g/day | Urinary β2-microglobulin, change from baseline ([2]; 2.5 mg OD, Day 7): 5.5 ± 44.0 µg/L | Cystatin C, change from baseline ([2]; 5 mg OD, Day 1): 0.028 ± 0.042 mg/L | DBP, change from baseline ([2]; 5 mg OD, Day 1): 0.6 ± 6.0 mmHg | Hematocrit, change from baseline ([2]; 5 mg OD, Day 1): −0.54 ± 0.85% | SBP, change from baseline ([2]; 5 mg OD, Day 1): −1.3 ± 12.5 mmHg | Serum calcium, change from baseline ([2]; 5 mg OD, Day 1): -0.10 ± 0.20 mg/dL | Serum phosphorus, change from baseline ([2]; 5 mg OD, Day 1): 1.08 ± 0.37 mg/dL | Urinary NAG, change from baseline ([2]; 5 mg OD, Day 1): −0.81 ± 1.01 U/L | Urinary calcium, change from baseline ([2]; 5 mg OD, Day 1): -0.01 ± 0.04 g/day | Urinary phosphorus, change from baseline ([2]; 5 mg OD, Day 1): -0.24 ± 0.11 g/day | Urinary type IV collagen, change from baseline ([2]; 5 mg OD, Day 1): 0.11 ± 0.97 μg/g creatinine | Urinary uric acid, change from baseline ([2]; 5 mg OD, Day 1): 0.08 ± 0.12 g/day | Urinary β2-microglobulin, change from baseline ([2]; 5 mg OD, Day 1): -1.3 ± 13.5 µg/L | Cystatin C, change from baseline ([2]; 5 mg OD, Day 7): -0.027 ± 0.065 mg/L | DBP, change from baseline ([2]; 5 mg OD, Day 7): −3.1 ± 6.0 mmHg | Hematocrit, change from baseline ([2]; 5 mg OD, Day 7): −1.66 ± 1.99% | SBP, change from baseline ([2]; 5 mg OD, Day 7): −11.3 ± 11.8 mmHg | Serum calcium, change from baseline ([2]; 5 mg OD, Day 7): -0.16 ± 0.45 mg/dL | Serum phosphorus, change from baseline ([2]; 5 mg OD, Day 7): 0.42 ± 0.39 mg/dL | Urinary NAG, change from baseline ([2]; 5 mg OD, Day 7): −0.11 ± 1.18 U/L | Urinary calcium, change from baseline ([2]; 5 mg OD, Day 7): -0.03 ± 0.05 g/day | Urinary phosphorus, change from baseline ([2]; 5 mg OD, Day 7): -0.01 ± 0.14 g/day | Urinary type IV collagen, change from baseline ([2]; 5 mg OD, Day 7): 0.31 ± 1.26 μg/g creatinine | Urinary uric acid, change from baseline ([2]; 5 mg OD, Day 7): 0.01 ± 0.10 g/day | Urinary β2-microglobulin, change from baseline ([2]; 5 mg OD, Day 7): 1.4 ± 20.3 µg/L
